# Bioassay records from PubChem.
# This is a sample that favours compounds with a hit; in the whole collection about 3.5% have one here.
# HTRA1 inhibitor: inhibitors of human serine peptidase HTRA1 | Q92743 | recombinant HTRA1, FP-rhodamine activity-based probe, fluorescence polarization | inhibition, % at 5.96 µM | 0.5% of 340,000 active | AID 504803; in the data active means inhibition above about 36%;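 further: 0% = enzyme with DMSO and 100% = wells lacking enzyme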
# PRMT1 inh: inhibitors of human PRMT1. recombinant PRMT1, activity-based probe fluorescence polarization. inhibition, % at 2.79 µM. 1.3% of 370,000 active;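 active means inhibition above about 21% made by adding two undisclosed values, limit read from the data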
# Target sequence (Q99873 whole entry, looked up): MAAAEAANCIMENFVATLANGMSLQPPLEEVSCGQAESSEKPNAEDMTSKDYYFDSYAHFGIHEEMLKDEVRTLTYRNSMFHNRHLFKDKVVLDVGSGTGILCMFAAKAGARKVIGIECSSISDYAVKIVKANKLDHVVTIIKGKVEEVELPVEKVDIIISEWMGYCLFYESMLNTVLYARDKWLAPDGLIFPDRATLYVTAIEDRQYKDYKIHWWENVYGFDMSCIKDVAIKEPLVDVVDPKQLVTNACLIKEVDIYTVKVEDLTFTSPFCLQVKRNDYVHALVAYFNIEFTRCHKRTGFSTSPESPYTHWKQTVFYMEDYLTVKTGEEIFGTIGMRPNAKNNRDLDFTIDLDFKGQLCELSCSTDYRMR
# mABHD4 FP: ABHD4 (mouse) inhibition, primary FP screen. Q8VD66. purified mABHD4, FP-Rh probe fluorescence polarization. inhibition, % at 8.92 µM. 0.54% of 370,000 active. AID 720543;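 active means inhibition exceeding the mean over every tested compound plus 3 SD, cut at about 30% in these data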;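 further: 0% = plate median of compound wells and 100% = S159A mutant with DMSO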
#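 Assay system: Wild-type mouse ABHD4 protein | Medium: HEPES pH 7.0 buffer, 150 mM NaCl, 0.01% Pluronic F-127 | Incubation: Enzyme–compound pre-incubation 45 min, then probe 60 min, both 25 °C | Technique: Fluorescence polarization with parallel and perpendicular emission, 525/598 nm | Evaluation: % inhibition of FP-Rh probe binding versus controls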
# rCAG binder: molecules binding r(CAG) RNA repeats; r(CAG) RNA repeat, TO-PRO-1 dye displacement fluorescence; inhibition, % at 3 µM; 1.3% of 370,000 active; AID 651821;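 active means inhibition above the plate cutoff, the mean of all test compounds on that plate plus 3 SD, cut at about 35% in these data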;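 further: 0% = DMSO alone and 100% = 100 µM mitoxantrone as full dye displacement; higher means more dye released from RNA so lower well fluorescence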
# TCR-CD3 inh: blocks the human TCR-CD3 interaction | TAMRA-labeled TCR probe fluorescence, biochemical | inhibition, % at 9.4 µM | 0.37% of 360,000 active | AID 651800; in the data active means inhibition above about 19%;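 further: recombinant mutant TCR 2C K166C tagged with TAMRA read by polarization; 0% = receptor in buffer alone and 100% = receptor with positive control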
# SIAE inh: inhibitors of human sialic acid acetylesterase SIAE. Q9HAT2. SIAE FP-Rh probe binding, fluorescence polarization. inhibition, % at 9.66 µM. 0.69% of 370,000 active;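 active means inhibition above a cutoff: mean of compounds within the control limits plus 3 SD of those, cut at about 17% in these data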;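 further: 0% = plate median of compound wells and 100% = probe without SIAE protein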
# * hit, by the source's call; x = no result shown.
SMILES,HTRA1 inhibitor,PRMT1 inh,mABHD4 FP,rCAG binder,TCR-CD3 inh,SIAE inh
CC(=O)Nc1ccc(NC(=S)NC(=O)/C=C/c2ccco2)cc1,-1,21*,16,22,2,4
O=C(Nc1ccc(F)cc1)OCc1cn(Cc2cccc(Cl)c2)nn1,x,2,-4,0,x,-7
S=C(NNc1ccnc2cc(Cl)ccc12)Nc1ccc(Cl)cc1Cl,7,0,20,22,1,19*
COC(=O)C1=C(C(C)=O)C(c2ccc(C)cc2)n2nnnc2N1 (stereo not drawn),5,0,7,0,9,10
COC(=O)[C@]12C[C@H](CC(=O)NCC34CC5CC(CC(C5)C3)C4)C(=O)N(Cc3cccc4ccccc34)C1=C[C@H](C(C)(C)C)O[C@@H]2C,x,2,1,2,x,3
CN(C)C(=S)Nc1cccc(-c2n[nH]c(=S)o2)c1,3,-1,4,1,2,15
COC(=O)c1cc(C(c2ccccc2O)C2CCC(C)(C)O2)n2ccccc12 (stereo not drawn),x,4,1,3,x,-3
CCN(CC)CCCNC(=O)c1cn(C(C)c2ccccc2)nn1 (stereo not drawn),x,1,3,3,x,-4
CCC/C=C1/CCCOC(C(=O)NCc2ccc(C)o2)(C(F)(F)F)C1 (stereo not drawn),-3,45*,-8,10,3,-4
COC(=O)N/N=C/c1ccc(-c2ccc(Cl)cc2Cl)o1,-17,2,2,8,-8,-13
CCOC(=O)[C@]12CCCC=C1N(CCCOC)C(=O)[C@@H]2CC(=O)NCc1cccc(C(F)(F)F)c1,x,-2,-2,2,x,4
Fc1ccc(CSc2ncnc3scc(-c4ccccc4)c23)cc1,-22,4,-17,10,-7,-8
O=C(O)c1c(C(=O)O)c(-c2ccc(Br)cc2)n2c1CSC2,0,19,2,16,-6,-4
Cc1ccc2cccc(NC3OC(=O)c4ccccc43)c2n1 (stereo not drawn),14,1,7,1,10,19*
Fc1ccc(-c2nc3ccc(Br)cn3c2Cc2cccc(Cl)c2)cc1,x,-5,-34,10,4,-10
COc1ccc(/C=N/Nc2ccccn2)c(OC)c1OC,2,-2,2,-7,2,2
O=C(CN1C2=NCCN2c2ccccc21)c1ccc2c(c1)OCO2,7,-2,-1,6,-2,20*
COc1ccc2[nH]c(C(=O)N/N=C/c3ccc(O)cc3O)cc2c1,26,-2,18,16,7,25*
Cc1nc2c(C(=O)NCc3ccccc3)c[nH]n2c(=O)c1Cl,-2,1,-3,41*,-4,3
Cc1ccc(S(=O)(=O)c2ccc([N+](=O)[O-])o2)cc1,2,76*,-1,1,-6,3
COC(=O)[C@]12C[C@H](CC(=O)N3CCOCC3)C(=O)N(Cc3cccc4ccccc34)C1=C[C@H](C(C)C)O[C@@H]2C1CC1,x,1,-1,4,x,2
Clc1ccc(C[n+]2csc3ccccc32)cc1,4,63*,6,5,-1,-2
COc1ccc(Nc2nnc(-c3ccc4c(c3)OCO4)o2)cc1,x,24*,6,5,2,0
COc1ccc(NC(=O)/C(Cl)=C(/Cl)S(=O)Cc2ccc(Cl)cc2)cn1 (stereo not drawn),-11,32*,1,-4,-1,-3
CN(CC#Cc1ccccc1)C(N)=NC(=O)/C=C/c1cccc(C(F)(F)F)c1,x,6,-2,1,x,-1
SMILES,HTRA1 inhibitor,PRMT1 inh,mABHD4 FP,rCAG binder,TCR-CD3 inh,SIAE inh
CC(=O)Nc1cccc(C(=O)/C=C/c2ccco2)c1,0,21*,1,13,0,6
CCC(C)c1ccc(OCC(=O)Nc2ccc3[nH]c(=O)[nH]c3c2)cc1 (stereo not drawn),-9,-1,-18,-2,4,-2
Cc1ccc2nc(N3C(=O)C(O)=C(C(=O)c4ccc(C)o4)C3c3ccc(O)cc3)sc2c1 (stereo not drawn),-29,13,-21,69*,-8,-14
Fc1ccc(C[n+]2csc3ccccc32)cc1,6,74*,-9,3,0,3
Cc1ccc(OCc2nnc(SCC(=O)c3ccc(-c4ccccc4)cc3)n2Cc2ccco2)cc1,x,6,-11,16,x,-10
COc1ccc(CN(CC#Cc2ccc(C)cc2)C(N)=NC(=O)CCc2ccccc2)c(OC)c1,x,-1,-9,4,x,-8
C=CCN=Cc1sc2ccc(OCC)cc2c1O,x,24*,1,1,5,-3
COC(=O)C1CN(Cc2cn(Cc3ccc(OC)cc3)nn2)CCS(=O)(=O)N1Cc1ccc(C)cc1 (stereo not drawn),x,2,3,1,x,5
COCCCNc1nc2c(c(=O)[nH]c(=O)n2C)n1CC(O)COc1ccccc1C (stereo not drawn),2,1,7,-2,7,19*
O=C(Nc1scc(-c2ccc(F)cc2)c1C(=O)O)c1ccco1,-6,-1,-7,17,2,-6
O=C(O)c1ccc(S(=O)(=O)Nc2ccc(O)c(Sc3nc4ccccc4s3)c2)cc1,0,22*,12,30,5,-10
CC(C)(C)c1ccc(-c2nnc(SCC(=O)c3ccc([N+](=O)[O-])cc3)n2-c2ccc(Cl)cc2)cc1,x,3,12,8,x,1
Cc1cc(Nc2ccc(Cl)cc2)nc(NCc2ccccc2)n1,-17,1,17,5,-1,23*
O=C(O)c1ccc(N=Nc2c(O)[nH]c3ccc(Br)cc23)cc1,3,-2,1,2,2,-10
CCOc1cc(C=NN2CCN(Cc3ccc(C)cc3)CC2)ccc1O,x,5,11,2,x,14
COC(=O)c1cc(C(=O)Nc2nnc(CC(C)C)s2)cc([N+](=O)[O-])c1,3,-3,5,3,3,2
Cc1c(Cl)sn(-c2ccc(Cl)cc2)c1=O,-3,68*,3,-1,-4,-4
Cc1[nH]c2ccccc2c1C(C#N)(C#N)C1C(=O)c2ccccc2C1=O,27,1,39*,20,-1,8
COc1ccc(N(CC(C)C)S(=O)(=O)c2nnc(NC(=O)c3ccco3)s2)cc1,-25,2,-13,76*,8,-18
CCN(CC)c1ccc(-c2nn3c(-c4ccc(C(C)(C)C)cc4)nnc3s2)cc1,x,5,6,4,x,-3
CSc1ccccc1OCc1cc(C(=O)N(C)Cc2ccc3nsnc3c2)no1,-19,0,-17,-3,3,-5
CC1CCN(c2ccc(NC(=O)Cc3ccccc3)cc2)CC1,-10,-3,-7,-5,-2,-2
COc1ccc(C(NC(=O)/C=C/c2ccco2)c2ccc(OC)c(OC)c2)cc1 (stereo not drawn),-12,25*,-6,12,-10,-5
